Reference: ChEMBL document CHEMBL2321750, “Structural permutation of potent cytotoxin, polytheonamide B: discovery of cytotoxic Peptide with altered activity” (ACS Med Chem Lett, 2013)
The source made the active and inactive calls. The rule behind the calls is not given here.

What was measured:
[1] = system: P388; assay: Induction of H+/Na+ exchange activity in BCECF-loaded mouse P388 cells assessed as change in intracellular pH at 125 nM measured for 1.5 hrs by spectrofluorometric analysis; format: functional, cell-based
In short: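 P388 mouse leukemia cells loaded with BCECF-AM, which intracellular esterases hydrolyse to trapped BCECF. Cells were suspended in pH 7.8 MOPS buffer with 130 mM NaCl to impose a Na+ gradient. Peptides added at 0 s at 125 nM; exposure 1.5 h. Fluorescence was converted to intracellular pH using a nigericin calibration curve.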

[2] = Induction of H+/Na+ exchange activity in pyranine-encapsulated large unilamellar vesicle of egg yolk phosphatidylcholine/cholesterol at 10 uM administered 60 secs measured for 10 mins by spectrofluorometric analysis; format: physicochemical; conditions: 125 nM, in the assay text read “at 125 nM” for “at 10 uM”
In short: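 Liposomes of EYPC/cholesterol 2:1 carrying encapsulated pyranine, prepared in HEPES buffer with 200 mM NaCl. pH gradient: 6.5 inside, 7.5 outside. Peptides added at 60 s. H+/Na+ exchange followed as pH-dependent pyranine fluorescence increase, normalized to maximal exchange induced by Triton X-100.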

[3] = system: P388; assay: Cytotoxicity against mouse P388 cells assessed as cell viability after 92 hrs by XTT assay; format: functional, cell-based; conditions: P388, 92 h

For `CC[C@H](C)[C@H](NC(=O)[C@@H](CC(=O)NC)NC(=O)CNC(=O)[C@H](NC(=O)[C@@H](NC(=O)[C@@H](CC(=O)NC)NC(=O)[C@@H](NC(=O)[C@@H](CC(=O)NC)NC(=O)CNC(=O)CNC(=O)[C@H](C)NC(=O)[C@H](NC(=O)[C@H](CCC(=O)NC)NC(=O)[C@@H](CC(=O)NC)NC(=O)[C@@H](NC(=O)CNC(=O)[C@H](C)NC(=O)CNC(=O)[C@@H](NC(=O)[C@@H](CC(=O)NC)NC(=O)[C@H](C)NC(=O)[C@H](NC(=O)[C@H](C)N)C(C)(C)C)C(C)(C)O)C(C)(C)C)C(C)(C)O)[C@@H](C)CC)C(C)(C)C)C(C)(C)O)C(=O)N[C@H](CC(=O)NC)C(=O)N[C@H](C(=O)N[C@H](CC(=O)NC)C(=O)N[C@@H](C)C(=O)N[C@H](CC(=O)NC)C(=O)N[C@H](C(=O)N[C@H](CO)C(=O)N[C@H](C(=O)N[C@H](CC(N)=O)C(=O)N[C@@H](Cc1cn(CCNS(=O)(=O)c2cccc3c(N(C)C)cccc23)nn1)C(=O)N[C@H](CC(N)=O)C(=O)N[C@@H](CCC(N)=O)C(=O)N[C@@H](C(=O)N[C@H](C(=O)O)[C@@H](C)O)[C@H](C)O)C(C)C)C(C)C)C(C)C`, the Activity [1] was “inactive”, the Activity [2] was “Not Active” and the IC50 [3] was 0.0037 µM.
In the case of `CC[C@H](C)[C@H](NC(=O)[C@@H](CC(=O)NC)NC(=O)CNC(=O)[C@H](NC(=O)[C@@H](NC(=O)[C@@H](CC(=O)NC)NC(=O)[C@@H](NC(=O)[C@@H](CC(=O)NC)NC(=O)CNC(=O)CNC(=O)[C@H](C)NC(=O)[C@H](NC(=O)[C@H](CCC(=O)NC)NC(=O)[C@@H](CC(=O)NC)NC(=O)[C@@H](NC(=O)CNC(=O)[C@H](C)NC(=O)CN)C(C)(C)C)C(C)(C)O)[C@@H](C)CC)C(C)(C)C)C(C)(C)O)C(=O)N[C@H](CC(=O)NC)C(=O)N[C@H](C(=O)N[C@H](CC(=O)NC)C(=O)N[C@@H](C)C(=O)N[C@H](CC(=O)NC)C(=O)N[C@H](C(=O)N[C@H](CO)C(=O)N[C@H](C(=O)N[C@H](CC(N)=O)C(=O)N[C@@H](Cc1cn(CCNS(=O)(=O)c2cccc3c(N(C)C)cccc23)nn1)C(=O)N[C@H](CC(N)=O)C(=O)N[C@@H](CCC(N)=O)C(=O)N[C@@H](C(=O)N[C@H](C(=O)O)[C@@H](C)O)[C@H](C)O)C(C)C)C(C)C)C(C)C`, the IC50 [3] is reported as over 0.45 µM.
Compound `CC[C@H](C)[C@H](NC(=O)[C@@H](CC(=O)NC)NC(=O)CNC(=O)[C@H](NC(=O)[C@@H](NC(=O)[C@@H](CC(=O)NC)NC(=O)[C@@H](NC(=O)[C@@H](CC(=O)NC)NC(=O)CNC(=O)CNC(=O)[C@H](C)NC(=O)[C@H](NC(=O)[C@H](CCC(=O)NC)NC(=O)[C@@H](CC(=O)NC)NC(=O)[C@@H](NC(=O)CNC(=O)[C@H](C)N)C(C)(C)C)C(C)(C)O)[C@@H](C)CC)C(C)(C)C)C(C)(C)O)C(=O)N[C@H](CC(=O)NC)C(=O)N[C@H](C(=O)N[C@H](CC(=O)NC)C(=O)N[C@@H](C)C(=O)N[C@H](CC(=O)NC)C(=O)N[C@H](C(=O)N[C@H](CO)C(=O)N[C@H](C(=O)N[C@H](CC(N)=O)C(=O)N[C@@H](Cc1cn(CCNS(=O)(=O)c2cccc3c(N(C)C)cccc23)nn1)C(=O)N[C@H](CC(N)=O)C(=O)N[C@@H](CCC(N)=O)C(=O)N[C@@H](C(=O)N[C@H](C(=O)O)[C@@H](C)O)[C@H](C)O)C(C)C)C(C)C)C(C)C` has an IC50 [3] of 0.19 µM.
